Only some compounds are listed: those with a hit (about 2.7% of all), similar ones and a draw of the others.
E-selectin induc – induces E-selectin expression in human endothelial cells. P16581. HUVEC E-selectin immunofluorescence imaging; normalized: neutral wells 0, TNF-alpha wells 100. activation, % at 7.58 µM. 260,000 tested, 0.37% active;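 active means mean E-selectin-positive cell signal at least 10% of the positive control, reached in at least 60% of replicates, without over 20% cell loss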
Target sequence (P16581 whole entry, looked up): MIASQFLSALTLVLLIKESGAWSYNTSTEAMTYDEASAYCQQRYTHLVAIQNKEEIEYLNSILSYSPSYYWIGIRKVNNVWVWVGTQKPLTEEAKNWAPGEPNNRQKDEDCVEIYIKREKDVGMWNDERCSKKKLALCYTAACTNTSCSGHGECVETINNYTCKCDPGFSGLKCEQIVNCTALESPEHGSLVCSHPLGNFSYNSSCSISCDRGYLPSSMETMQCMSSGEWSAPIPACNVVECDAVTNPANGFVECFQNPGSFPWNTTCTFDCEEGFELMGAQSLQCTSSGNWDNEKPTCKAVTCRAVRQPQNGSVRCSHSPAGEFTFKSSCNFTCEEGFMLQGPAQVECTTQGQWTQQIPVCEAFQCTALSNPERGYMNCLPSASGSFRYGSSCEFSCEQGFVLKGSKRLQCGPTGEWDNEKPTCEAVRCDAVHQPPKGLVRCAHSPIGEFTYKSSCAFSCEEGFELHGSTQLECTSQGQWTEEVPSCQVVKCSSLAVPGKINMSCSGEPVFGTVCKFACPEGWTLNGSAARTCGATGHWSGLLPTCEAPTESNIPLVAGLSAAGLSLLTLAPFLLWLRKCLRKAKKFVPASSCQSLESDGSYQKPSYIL
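Read-out: % PE-positive cells | Test system: HUVEC | Doses: One compound dose added by pin transfer | Buffer or medium: EGM-2 over gelatin coat | Signal: Immunofluorescence imaging | Benchmarks: TNF-alpha, DMSO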
FGF22 binding – binders of recombinant human FGF22 by thermal shift; 340,000 tested, 1.5% active; SYPRO orange fluorescence; percent of sucrose octasulfate shift, DMSO zero; activity (Tm shift, normalised), % at 9.99 µM; Q9HCT0;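 active means mean Tm shift, scaled 0 neutral to 100 positive control, at about 1.3% or above, every replicate too, limit read from the data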
HIV Env fusion – blocks HIV Env-driven cell-cell fusion. inhibition, % at 12.3 µM. 360,000 tested, 1.1% active. HeLa-JRFL Env/CEM21 cell fusion, luciferase;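 active means mean replicate inhibition score of at least 50 and every replicate individually at or above 50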;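 further: 0% = plate neutral controls and 100% = maraviroc near 300 nM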
S100A4 MyoIIA – inhibitors of human S100A4 binding to myosin IIA peptide. P26447. 360,000 tested, 0.14% active. S100A4/TAMRA-MyoIIA peptide fluorescence polarization. AID 652163. inhibition, % at 10.7 µM;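 active means mean inhibition of at least 70% across replicates, with every replicate also reaching that level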
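Material: human S100A4 monomer with TAMRA-labelled myosin IIA peptide; buffer or medium: HEPES pH 7.2 with CaCl2, KCl, NaCl, DTT, Triton; compound dosing: one concentration per compound; schedule: 5 min incubation before reading; benchmarks: neutral control DMSO, positive control TFP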
F508del corr – correctors of CFTR F508del function in bronchial epithelial cells | CFBE cells, YFP halide quenching; stimulated with forskolin plus potentiator P3; % fluorescence drop versus neutral controls | activity (quench increase), % at 7.58 µM | 350,000 tested, 0.36% active | AID 720511;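 active means mean added fluorescence quench of at least 8% versus neutral control, with both replicates also reaching 8%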;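 further: cells transiently co-express mutant CFTR-F508del with the halide-sensitive YFP; corrector assay measuring rescue of mutant channel to the surface after 24 h compound exposure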
* = called active by the depositor; [ ] = dose if it differs, or a comment.

For CCOc1cc(/C=C2\CCCc3c2nc2ccccc2c3C(=O)O)ccc1OC the results were E-selectin induc 4.0, FGF22 binding -0.1, HIV Env fusion 11.4, S100A4 MyoIIA 80.0* and F508del corr 4.7.
Screening Cc1noc(C)c1NC(=O)Nc1ccc2c(c1)CC(=O)N([C@@H](C)CO)C[C@@H](C)[C@H](CN(C)C(=O)Nc1cccc3ccccc13)O2 returned E-selectin induc 0.2, FGF22 binding -0.3, HIV Env fusion 11.7[16.7 µM], S100A4 MyoIIA -3.6 and F508del corr -1.0.
Cc1ccccc1C(=O)NCC(=O)OC(C)C(=O)Nc1ccnn1C(C)C (stereo not given) was read as E-selectin induc -1.8, FGF22 binding 0.3, HIV Env fusion -4.7, S100A4 MyoIIA 1.6 and F508del corr -2.0.
Screening Cc1ccc(C(=O)CNc2ccc(Cl)cc2)cc1 returned E-selectin induc 13.7, FGF22 binding 0.1, HIV Env fusion -7.2, S100A4 MyoIIA 2.6 and F508del corr 12.5*.
Screening COc1ccc(NC(=O)Nc2ccc3c(c2)C(=O)N([C@H](C)CO)C[C@H](C)[C@H](CN(C)S(=O)(=O)c2c(C)noc2C)OCCCC[C@H](C)O3)cc1 returned E-selectin induc 0.4, FGF22 binding 0.1, HIV Env fusion 45.6[16.7 µM] and F508del corr -0.3.
`COc1ccccc1C(=O)Nc1ccc2c(c1)OC[C@H](C)N(C)C[C@@H](C)[C@H](OC)CN(C)C2=O` gave E-selectin induc 2.0, FGF22 binding 0.0, HIV Env fusion 0.3[16.7 µM], S100A4 MyoIIA -2.7 and F508del corr 0.8.
For OC(COc1ccc2c(c1)OCO2)CN1CCCCC1 (stereo not given) the results were FGF22 binding 43.7*, HIV Env fusion 17.9, S100A4 MyoIIA -1.8 and F508del corr -0.9.
For Cc1nnc(SCC(=O)N2CCCC(C(=O)c3ccc(Cl)cc3)C2)o1 (stereo not given) the results were E-selectin induc -0.1, FGF22 binding 43.4*, HIV Env fusion -4.1, S100A4 MyoIIA 1.1 and F508del corr -2.2.
COc1ccc2c3c([nH]c2c1)[C@@H](CO)N(C(C)=O)CC31CCN(C(=O)Nc2ccc(F)cc2F)CC1 was read as E-selectin induc 0.1, S100A4 MyoIIA -5.6 and F508del corr -5.6.
CNS(=O)(=O)c1ccc2nc(NC(=O)/C=C/c3ccco3)sc2c1 was read as E-selectin induc -2.5, FGF22 binding 43.2*, HIV Env fusion -9.9, S100A4 MyoIIA 8.3 and F508del corr 2.0.
Screening O=C(CNC(=O)c1ccc([N+](=O)[O-])cc1)N/N=C\c1ccc(OC(=O)c2ccccc2)cc1 returned HIV Env fusion -80.7.
Screening CCN(CCn1cccn1)Cc1nc(-c2ccc(OC)cc2)no1 returned FGF22 binding 43.1*, HIV Env fusion 9.5, S100A4 MyoIIA 6.2 and F508del corr 0.0.
Screening COc1ccc(CNC(=O)C[C@H]2CC[C@@H](NS(=O)(=O)c3cccc(OC)c3)[C@@H](CO)O2)cc1 returned E-selectin induc 0.0, FGF22 binding -0.1, HIV Env fusion 4.6[16.7 µM], S100A4 MyoIIA 6.3 and F508del corr 1.6.
For C[C@@H]1CN([C@@H](C)CO)C(=O)c2cc(C#CC3(O)CCCC3)cnc2O[C@H]1CN(C)Cc1cccnc1 the results were E-selectin induc 0.3, FGF22 binding -0.2, HIV Env fusion -0.2[16.7 µM], S100A4 MyoIIA -6.6 and F508del corr 0.3.
Screening CCCCCC1(C)NC(=S)N(c2ccccc2)N1 (stereo not given) returned FGF22 binding 43.6*, HIV Env fusion 12.8, S100A4 MyoIIA -4.4 and F508del corr 0.6.
For C[C@@H]1CCCCO[C@H](CN(C)Cc2ccc3c(c2)OCO3)[C@@H](C)CN([C@@H](C)CO)C(=O)c2cc(NS(=O)(=O)c3ccc(Cl)cc3)ccc2O1 the results were HIV Env fusion 4.0[16.7 µM], S100A4 MyoIIA -6.0 and F508del corr -1.6.
For CN1CCN(C(=O)C[C@@H]2C=C[C@@H](NS(=O)(=O)c3cccc(F)c3)[C@H](CO)O2)CC1 the results were E-selectin induc -0.4, FGF22 binding -0.1, HIV Env fusion -6.1[16.7 µM], S100A4 MyoIIA -3.7 and F508del corr -0.1.

Bioassay records as filed in PubChem.
